In brackets after ≈: the same amount, converted by molar mass.
Experiments:
Format in all cases: functional, cell-based
A549 = experiment: Growth inhibition of A549 (human lung carcinoma) cell line.
How it was run: (§1)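 Cells from ATCC, grown in RPMI 1640 with 10% fetal calf serum. Compounds dissolved in DMSO, diluted in Earle's balanced salt solution then medium, 2-fold serial dilutions, each in triplicate versus triplicate drug-free controls. 2.5 × 10^3 cells per well, 72 h at 37 °C, 5% CO2. MTT added for 90 min, DMSO solubilization, absorbance at 570 nm. IC50 = 50% absorbance reduction versus control, by linear regression of dose-response curves.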

HT-29 = experiment: Growth inhibition of HT-29 (human colon adenocarcinoma) cell line.; how it was run: as §1
P388 = experiment: Growth inhibition of P388-D1 (murine leukemia) cell line.; settings: Mus musculus; how it was run: as §1

For `COc1cc([C@H]2C[C@H](O)c3cc4c(cc32)OCO4)cc(OC)c1O`, the IC50 (A549) was 9.9 µg/mL (≈ 30 µM), the IC50 (HT-29) was 12 µg/mL (≈ 36.3 µM) and the IC50 (P388) was 4.2 µg/mL (≈ 12.7 µM).
Compound `COc1cc([C@H]2C[C@H](OC)c3cc4c(cc32)OCO4)cc(OC)c1O` has an IC50 (A549) of 46.9 µg/mL (≈ 136 µM), an IC50 (HT-29) of 41.5 µg/mL (≈ 121 µM) and an IC50 (P388) of 8.1 µg/mL (≈ 23.5 µM).
Compound `COc1cc([C@H]2C[C@@H](O)c3cc4c(cc32)OCO4)cc(OC)c1OC` has an IC50 (A549) of 0.038 µg/mL (≈ 0.11 µM), an IC50 (HT-29) of 0.032 µg/mL (≈ 0.0929 µM) and an IC50 (P388) of 0.014 µg/mL (≈ 0.0407 µM).
With `COc1cc([C@@H]2c3cc4c(cc3[C@H](O)[C@@]23CCOC3=O)OCO4)cc(OC)c1O` the IC50 (A549) was > 50 µg/mL, the IC50 (HT-29) was > 50 µg/mL and the IC50 (P388) was > 50 µg/mL.
For `COc1cc([C@@H]2c3cc4c(cc3[C@]3(CO)COC(=O)[C@H]23)OCO4)cc(OC)c1O`, the IC50 (A549) was 12.5 µg/mL (≈ 31.2 µM), the IC50 (HT-29) was 12.2 µg/mL (≈ 30.5 µM) and the IC50 (P388) was 8 µg/mL (≈ 20 µM).
For `COc1cc([C@@H]2c3cc4c(cc3[C@H](O)[C@H]3COC(=O)[C@H]23)OCO4)cc(OC)c1OC` [PODOFILOX], the IC50 (A549) was 0.0043 µg/mL (≈ 0.0104 µM), the IC50 (HT-29) was 0.0043 µg/mL (≈ 0.0104 µM) and the IC50 (P388) was 0.0013 µg/mL (≈ 0.00314 µM).
`COc1cc([C@@H]2c3cc4c(cc3[C@@H](O)[C@@]23CCOC3=O)OCO4)cc(OC)c1O` was tested, and the IC50 (A549) was 48.2 µg/mL (≈ 120 µM), the IC50 (HT-29) was > 50 µg/mL and the IC50 (P388) was 16.8 µg/mL (≈ 42 µM).
In the case of `COc1cc(C2CC(=O)c3cc4c(cc32)OCO4)cc(OC)c1O` (stereo not given), the IC50 (A549) is reported as 19.4 µg/mL (≈ 59.1 µM), the IC50 (HT-29) is reported as 19.2 µg/mL (≈ 58.5 µM) and the IC50 (P388) is reported as 1.7 µg/mL (≈ 5.18 µM).
`COC(=O)[C@@]12CCO[C@@H]1c1cc3c(cc1[C@H]2c1cc(OC)c(OC)c(OC)c1)OCO3` gave an IC50 (A549) of 11.9 µg/mL (≈ 27.8 µM), an IC50 (HT-29) of 17.4 µg/mL (≈ 40.6 µM) and an IC50 (P388) of 5.7 µg/mL (≈ 13.3 µM).
With `COC(=O)[C@@]12CCO[C@@H]1c1cc3c(cc1[C@H]2c1cc(OC)c(O)c(OC)c1)OCO3` the IC50 (A549) was > 50 µg/mL, the IC50 (HT-29) was > 50 µg/mL and the IC50 (P388) was 43 µg/mL (≈ 104 µM).
For `COc1cc(C2CC(=O)c3cc4c(cc32)OCO4)cc(OC)c1OC` (stereo not given), the IC50 (A549) was 2.9 µg/mL (≈ 8.47 µM), the IC50 (HT-29) was 2.9 µg/mL (≈ 8.47 µM) and the IC50 (P388) was 1.1 µg/mL (≈ 3.21 µM).
Compound `COc1cc([C@@H]2c3cc4c(cc3[C@H](O)[C@@]23CCOC3=O)OCO4)cc(OC)c1OC` has an IC50 (A549) of 5.1 µg/mL (≈ 12.3 µM), an IC50 (HT-29) of 5.3 µg/mL (≈ 12.8 µM) and an IC50 (P388) of 2.5 µg/mL (≈ 6.03 µM).
`COc1cc([C@@H]2c3cc4c(cc3[C@@H](O[C@@H]3O[C@@H]5CO[C@@H](C)O[C@H]5[C@H](O)[C@H]3O)[C@H]3COC(=O)[C@H]23)OCO4)cc(OC)c1O` [ETOPOSIDE] showed an IC50 (A549) of 1.03 µg/mL (≈ 1.75 µM), an IC50 (HT-29) of 1.7 µg/mL (≈ 2.89 µM) and an IC50 (P388) of 0.063 µg/mL (≈ 0.107 µM).
`COc1cc([C@H]2C[C@H](OC3CCCCC3)c3cc4c(cc32)OCO4)cc(OC)c1O` gave an IC50 (A549) of 9.7 µg/mL (≈ 23.5 µM), an IC50 (HT-29) of 8.6 µg/mL (≈ 20.8 µM) and an IC50 (P388) of 6.6 µg/mL (≈ 16 µM).
In the case of `COc1cc([C@H]2C[C@@H](OC3CCCCC3)c3cc4c(cc32)OCO4)cc(OC)c1O`, the IC50 (A549) is reported as 12 µg/mL (≈ 29.1 µM), the IC50 (HT-29) is reported as 10.3 µg/mL (≈ 25 µM) and the IC50 (P388) is reported as 7.9 µg/mL (≈ 19.2 µM).
`COc1cc([C@H]2C[C@H](OC(C)(C)C)c3cc4c(cc32)OCO4)cc(OC)c1O` was tested, and the IC50 (A549) was 31.3 µg/mL (≈ 81 µM), the IC50 (HT-29) was 28.8 µg/mL (≈ 74.5 µM) and the IC50 (P388) was 7.1 µg/mL (≈ 18.4 µM).
`COc1cc([C@H]2C[C@@H](O)c3cc4c(cc32)OCO4)cc(OC)c1O` was tested, and the IC50 (A549) was 0.76 µg/mL (≈ 2.3 µM), the IC50 (HT-29) was 2.1 µg/mL (≈ 6.36 µM) and the IC50 (P388) was 0.53 µg/mL (≈ 1.6 µM).
Work on `COc1cccc2c1C(=O)c1c(O)c3c(c(O)c1C2=O)C[C@@](O)(C(=O)CO)C[C@@H]3O[C@H]1C[C@H](N)[C@H](O)[C@H](C)O1` [DOXORUBICIN] yielded an IC50 (A549) of 0.053 µg/mL (≈ 0.0975 µM), an IC50 (HT-29) of 0.11 µg/mL (≈ 0.202 µM) and an IC50 (P388) of 0.017 µg/mL (≈ 0.0313 µM).
`COc1cc([C@@H]2c3cc4c(cc3[C@]3(CO)COC(=O)[C@H]23)OCO4)cc(OC)c1OC` was tested, and the IC50 (A549) was 1.2 µg/mL (≈ 2.9 µM), the IC50 (HT-29) was 1.2 µg/mL (≈ 2.9 µM) and the IC50 (P388) was 0.59 µg/mL (≈ 1.42 µM).
For `COc1cc([C@H]2C[C@@H](OC)c3cc4c(cc32)OCO4)cc(OC)c1O`, the IC50 (A549) was 1.1 µg/mL (≈ 3.19 µM), the IC50 (HT-29) was 3.2 µg/mL (≈ 9.29 µM) and the IC50 (P388) was 0.57 µg/mL (≈ 1.66 µM).
